For assay [1], the system named is L1210. Description: Cytotoxicity against mouse L1210 cells after 3 days by MTT assay. It is filed as functional, cell-based. Particulars: L1210, 72 h. The gist of the method:
(§1)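 Murine tumour cells under continuous drug exposure for 3 days. Growth inhibition measured by MTT assay. IC50 is the concentration inhibiting growth by 50%.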
In general terms: Formazan colour is commonly taken as a measure of viable cells.

The nature of assay [2]: Cytotoxicity against mouse B16F0 cells after 3 days by MTT assay. Type of assay: functional, cell-based. Particulars: B16F0, 72 h. The gist of the method: as §1

Structures are written as SMILES.

Broadly, the IC50 is the concentration that gives 50% inhibition. Take `COc1cc2cc(C(=O)Nc3cc(O)c4ccccc4c3CCCl)[nH]c2c(OC)c1OC`: the IC50 in assay [1] was 180 nM; in assay [2] it was 150 nM.
